Laboratory results from ChEMBL document CHEMBL3865824, “New (E)-1-alkyl-1H-benzo[d]imidazol-2-yl)methylene)indolin-2-ones: Synthesis, in vitro cytotoxicity evaluation and apoptosis inducing studies” (Eur J Med Chem, 2016).

Columns and labels:
[1] = Cytotoxicity against human A549 cells assessed as growth inhibition at 50 uM after 48 hrs by MTT assay relative to control; type: functional; conditions: A549, 48 h, read-out: GI
Summary of the method: (§1)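 Cells grown in DMEM or MEM with 10% FBS at 37 °C, 5% CO2. Seeded at 1×10^4 cells/well, incubated 48 h, then exposed to compound for 48 h with vehicle control. MTT (5 mg/mL stock) added for 4 h; formazan dissolved in DMSO, absorbance read at 570 nm. Preliminary screen at 50 µM. Compounds giving >50% inhibition were tested for dose-response curves; IC50 derived by linear regression of % inhibition versus concentration. Mean of three independent experiments in triplicate.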

[2] = Cytotoxicity against […] cells assessed as growth inhibition at 50 uM after 48 hrs by MTT assay relative to control; type: functional; conditions: Mus musculus, 4T1, 48 h; read-out: GI; summary of the method: as §1
[3] = Selectivity ratio of IC50 for human MCF10A cells to IC50 for human PC3 cells; type: ADME, cell-based, MCF-10A; conditions: MCF10A cells versus PC3 cells, read-out: Ratio IC50
[4] = Cytotoxicity against human MCF7 cells assessed as reduction in cell viability after 48 hrs by MTT assay; type: functional, cell-based; conditions: MCF7, 48 h; summary of the method: as §1
[5] = Selectivity ratio of IC50 for human MCF10A cells to IC50 for human BT549 cells; type: ADME, cell-based, MCF-10A; conditions: MCF10A cells versus BT549 cells, read-out: Ratio IC50
[6] = Cytotoxicity against human PC3 cells assessed as growth inhibition at 50 uM after 48 hrs by MTT assay relative to control; type: functional; conditions: PC-3, 48 h, read-out: GI; summary of the method: as §1
[7] = Cytotoxicity against human BT549 cells assessed as growth inhibition at 50 uM after 48 hrs by MTT assay relative to control; type: functional; conditions: BT-549, 48 h, read-out: GI; summary of the method: as §1
[8] = Selectivity ratio of IC50 for human MCF10A cells to IC50 for HGC cells; type: ADME, cell-based, MCF-10A; conditions: MCF10A cells versus HGC cells, read-out: Ratio IC50
[9] = Selectivity ratio of IC50 for human MCF10A cells to IC50 for human MDA-MB-231 cells; type: ADME, cell-based, MCF-10A; conditions: MCF10A cells versus MDA-MB-231 cells, read-out: Ratio IC50
[10] = Cytotoxicity against human MDA-MB-231 cells assessed as reduction in cell viability after 48 hrs by MTT assay; type: functional, cell-based; conditions: MDA-MB-231, 48 h; summary of the method: as §1
[11] = Cytotoxicity against human MDA-MB-231 cells assessed as growth inhibition at 50 uM after 48 hrs by MTT assay relative to control; type: functional; conditions: MDA-MB-231, 48 h, read-out: GI; summary of the method: as §1
[12] = Cytotoxicity against human MCF7 cells assessed as growth inhibition at 50 uM after 48 hrs by MTT assay relative to control; type: functional; conditions: MCF7, 48 h, read-out: GI; summary of the method: as §1
[13] = Cytotoxicity against […] cells assessed as reduction in cell viability after 48 hrs by MTT assay; type: functional, cell-based; conditions: 4T1, 48 h; summary of the method: as §1
[14] = Cytotoxicity against human DU145 cells assessed as reduction in cell viability after 48 hrs by MTT assay; type: functional, cell-based; conditions: DU-145, 48 h; summary of the method: as §1
[15] = Cytotoxicity against human A549 cells assessed as reduction in cell viability after 48 hrs by MTT assay; type: functional, cell-based; conditions: A549, 48 h; summary of the method: as §1
[16] = Selectivity ratio of IC50 for human MCF10A cells to IC50 for human DU145 cells; type: ADME, cell-based, MCF-10A; conditions: MCF10A cells versus DU145 cells, read-out: Ratio IC50
[17] = Cytotoxicity against human BT549 cells assessed as reduction in cell viability after 48 hrs by MTT assay; type: functional, cell-based; conditions: BT-549, 48 h; summary of the method: as §1
[18] = Cytotoxicity against HGC cells assessed as growth inhibition at 50 uM after 48 hrs by MTT assay relative to control; type: functional; conditions: Homo sapiens, read-out: GI; summary of the method: as §1
[19] = Cytotoxicity against human MCF10A cells assessed as reduction in cell viability after 48 hrs by MTT assay; type: toxicity, cell-based, MCF-10A; summary of the method: as §1
[20] = Selectivity ratio of IC50 for human MCF10A cells to IC50 for human MCF7 cells; type: ADME, cell-based, MCF-10A; conditions: MCF10A cells versus MCF7 cells, read-out: Ratio IC50
[21] = Cytotoxicity against HGC cells assessed as reduction in cell viability after 48 hrs by MTT assay; type: functional, cell-based; conditions: Homo sapiens; summary of the method: as §1
[22] = Cytotoxicity against human PC3 cells assessed as reduction in cell viability after 48 hrs by MTT assay; type: functional, cell-based; conditions: PC-3, 48 h; summary of the method: as §1
[23] = Selectivity ratio of IC50 for human MCF10A cells to IC50 for human A549 cells; type: ADME, cell-based; conditions: MCF10A cells versus A549 cells, read-out: Ratio IC50
[24] = Cytotoxicity against human DU145 cells assessed as growth inhibition at 50 uM after 48 hrs by MTT assay relative to control; type: functional; conditions: DU-145, 48 h, read-out: GI; summary of the method: as §1
[25] = Selectivity ratio of IC50 for human MCF10A cells to IC50 for […] cells; type: ADME, cell-based, MCF-10A; conditions: MCF10A cells versus 4TI cells, read-out: Ratio IC50
[26] = Cell cycle arrest in human MDA-MB-231 cells assessed as accumulation at G0/G1 phase at 4 uM after 24 hrs by propidium iodide staining based FACS analysis (reference value: 50.4 %); type: functional
Summary of the method: (§2)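 MDA-MB-231 at 1×10^6 cells/well treated with 1, 2 or 4 µM for 24 h, with a DMSO control. Cells harvested by trypsin, washed with PBS and fixed in 70% ethanol for 30 min at 4 °C. Stained 15 min at room temperature in the dark with PI buffer containing Triton X and DNase-free RNase A. Analysed by flow cytometry; G0/G1, S and G2/M fractions quantified.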

[27] = Cell cycle arrest in human MDA-MB-231 cells assessed as accumulation at S phase at 4 uM after 24 hrs by propidium iodide staining based FACS analysis (reference value: 24.6 %); type: functional; summary of the method: as §2
[28] = Cell cycle arrest in human MDA-MB-231 cells assessed as accumulation at G2/M phase at 4 uM after 24 hrs by propidium iodide staining based FACS analysis (reference value: 26 %); type: functional; summary of the method: as §2

## CC(C)n1c(/C=C2/C(=O)Nc3ccc(Cl)cc32)nc2ccccc21
[1]
  inhibition of growth at 50 µM: > 50%
[2]
  inhibition of growth at 50 µM: > 50%
[3]
  selectivity ratio: 2 to 3
[4]
  IC50: 24 µM
[5]
  selectivity ratio: 2 to 3
[6]
  inhibition of growth at 50 µM: > 50%
[7]
  inhibition of growth at 50 µM: > 50%
[8]
  selectivity ratio: 2 to 3
[9]
  selectivity ratio: 2 to 3
[10]
  IC50: 25.1 µM
[11]
  inhibition of growth at 50 µM: > 50%
[12]
  inhibition of growth at 50 µM: > 50%
[13]
  IC50: 35.7 µM
[14]
  IC50: 36.4 µM
[15]
  IC50: 35.2 µM
[16]
  selectivity ratio: 2 to 3
[17]
  IC50: 35.1 µM
[18]
  inhibition of growth at 50 µM: > 50%
[19]
  IC50 at 48 h: 68.8 µM
[20]
  selectivity ratio: 2 to 3
[21]
  IC50: 32.8 µM
[22]
  IC50: 38.1 µM
[23]
  selectivity ratio: 2 to 3
[24]
  inhibition of growth at 50 µM: > 50%
[25]
  selectivity ratio: 2 to 3

## CCN(CC)CCNC(=O)c1c(C)[nH]c(/C=C2\C(=O)Nc3ccc(F)cc32)c1C [SUNITINIB]
[4]
  IC50: 23.8 µM
[26]
  Activity: 67.6%
[27]
  Activity: 18.3%
[28]
  Activity: 13.9%
[10]
  IC50: 7.44 µM
[14]
  IC50: 16.4 µM
[15]
  IC50: 14.4 µM
[17]
  IC50: 15.5 µM
